Results from ChEMBL document CHEMBL1126156, “Multivariate analysis by the minimum spanning tree method of the structural determinants of diphenylethylenes and triphenylacrylonitriles implicated in estrogen receptor binding, protein kinase C activity, and MCF7 cell proliferation” (J Med Chem, 1992).

Legend:
MCF7S [1] = experiment: Agonist activity against MCF-7 cell proliferation; assay type: functional, cell-based; details: Homo sapiens
Outline: (§1)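 MCF-7 cells grown in phenol red-free medium with 5% dextran-coated charcoal-treated serum, tested 10 pM to 1 μM. DNA content read after growth. Agonism expressed relative to the maximum response with E2 (=100%), whatever the concentration. EC50 (50% of maximum response) taken from two separate experiments.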

[2] = target: T1, Protein kinase C, PKC; classical (Rattus norvegicus) (UniProt P05696+P68403+P63319); experiment: The percent stimulation or inhibition of protein kinase C III activity was determined for phosphatidylserine (PS) and diolein(PS+DO) in the presence of [Ca2+]; assay type: protein assay; design: concentration or dose not given beside the values; details: values are per cent of control
Outline: (§2)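 Type III (α) PKC purified from rat brain soluble fraction, assayed with calf thymus H1 histone, 0.1 mM Ca2+, 5 mM magnesium acetate, 10 μM [32P]ATP, 2 μg/mL phosphatidylserine plus 0.2 μg/mL diolein. Compounds mostly at 10⁻⁴ M; activity expressed as percent of control.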

BT-20 [3] = experiment: (§3) Cytotoxic effect on ER-negative BT20 cell proliferation; assay type: functional, Homo sapiens; design: concentration or dose not given beside the values
Outline: (§4)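 ER-negative BT20 cells, no E2, test compound at 3–10 μM for 6 days. DNA read as percent of untreated control. IC30 is the concentration inhibiting growth by 30%; percent inhibition taken at 10⁻⁵ M. Means of two experiments, triplicate wells.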

Rattus norvegicus [4] = species: Rattus norvegicus; experiment: Percent stimulation or inhibition of protein kinase C III activity for protamine sulfate in the presence of EGTA.; design: concentration or dose not given beside the values; details: values are per cent of control
Outline: (§5)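 Rat brain type III (α) PKC, purified, with protamine sulfate as substrate and 0.5 mM EGTA in place of Ca2+, phosphatidylserine and diolein; 5 mM magnesium acetate, 10 μM [32P]ATP. Most compounds at 10⁻⁴ M; percent of control activity.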

[5] = target: Estrogen receptor (Bos taurus) (UniProt Q9XSB5+P49884); experiment: Relative binding affinity for calf uterus estrogen receptor after 2 hr at 0 degree C; assay type: protein assay
Outline: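 Calf uterus cytosol ER incubated 2 h at 0 °C with [6,7-3H]-17β-estradiol and competitor. RBA given relative to estradiol (=100%), mean of at least four determinations.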

BT-20 [6] = experiment: as §3; assay type: functional; details: Homo sapiens; outline: as §4
MCF7S [7] = experiment: Agonistic activity in MCF-7 cell proliferation.; assay type: functional, Homo sapiens; outline: as §1
MCF7S [8] = experiment: (§6) Antagonist activity against MCF-7 cell proliferation; assay type: functional, Homo sapiens
Outline: (§7)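 Phenol red-free MCF-7 cultures with 5% dextran-coated charcoal-treated serum, stimulated by 0.1 nM E2. Proliferation read as DNA content after 8 days relative to E2 alone. Percent antagonism is the inhibition at 10⁻⁶ M test compound versus 10⁻¹⁰ M E2. IC50 (50% of maximum response) from two separate experiments.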

[9] = target: T1, Protein kinase C, PKC; classical (Rattus norvegicus); experiment: Percent stimulation or inhibition of protein kinase C III activity for phosphatidylserine (PS) in the presence of [Ca2+].; assay type: protein assay; design: concentration or dose not given beside the values; details: values are per cent of control
Outline: (§8)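 Purified type III (α) PKC from rat brain soluble fraction. Substrate calf thymus H1 histone with 0.1 mM Ca2+, 5 mM magnesium acetate, 10 μM [32P]ATP and 2 μg/mL phosphatidylserine, no diolein. Most compounds at 10⁻⁴ M, given as percent of control activity.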

MCF7S [10] = experiment: as §6; assay type: functional, cell-based; details: Homo sapiens; outline: as §7
MCF7S [11] = experiment: Cytostatic activity against MCF-7 cell proliferation.; assay type: functional, Homo sapiens; design: concentration or dose not given beside the values
Outline: (§9)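 MCF-7 cells in phenol red-free charcoal-treated medium given 10⁻⁶ M E2 plus test compound (3–10 μM), 6 days of growth. DNA expressed as percent of E2-treated cells. IC30 is the concentration giving 30% inhibition. Percent inhibition taken at 10⁻⁵ M, or at 10⁻⁶ M in a second series. Means of two experiments.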

MCF7S [12] = experiment: Cytotoxic effect on MCF-7 cell proliferation; assay type: functional; details: Homo sapiens; outline: as §9
MCF7S [13] = experiment: Cytostatic activity against MCF-7 cell proliferation; assay type: functional, Homo sapiens
Outline: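 MCF7 (ER-positive) human breast cancer cells grown in 24-well plates in phenol red-free medium with 5% dextran-coated charcoal, with 10⁻⁶ M E₂ added. Cells exposed to compound for 6 days, then DNA measured and expressed as percent of E₂-alone DNA. Triplicate wells per experiment; values are means of two experiments.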

[14] = target: T1, Protein kinase C, PKC; classical (Rattus norvegicus); experiment: (§10) Percent stimulation or inhibition of protein kinase C with [Ca2+] for phosphatidylserine and diolein(PS+DO); assay type: protein assay; design: concentration or dose not given beside the values; details: values are per cent of control; outline: as §2
[15] = target: T1, Protein kinase C, PKC; classical (Rattus norvegicus); experiment: Percent stimulation or inhibition of protein kinase C with [Ca2+] for phosphatidylserine (PS); assay type: protein assay; details: values are per cent of control; outline: as §8
[16] = target: T1, Protein kinase C, PKC; classical (Rattus norvegicus); experiment: as §10; assay type: protein assay; outline: as §2
Rattus norvegicus [17] = species: Rattus norvegicus; experiment: Percent stimulation or inhibition of protein kinase C with EGTA for protamine sulfate; details: concentration not given here; outline: as §5

SMILES | EC50 (MCF7S [1]) | residual activity [2] | Inhibition (BT-20 [3]) | residual activity (Rattus norvegicus [4]) | RBA [5] | IC30 (BT-20 [6]) | Agonism (MCF7S [7]) | Antagonism (MCF7S [8]) | residual activity [9] | IC50 (MCF7S [10]) | Inhibition (MCF7S [11]) | IC30 (MCF7S [12]) | Inhibition (MCF7S [13]) | residual activity [14] | residual activity [15] | residual activity ([16]; values are per cent of control) | inhibition ([16]; concentration not given here) | inhibition (Rattus norvegicus [17])
CC(C)N(CCOc1ccc(C(=C(C#N)c2ccccc2)c2ccc(OCCN(C(C)C)C(C)C)cc2)cc1)C(C)C | 0.84 nM | 8% | 89% | 85% | 0.03% | 3200 nM | 29% | 79% | 18% | 325 nM | 97% | 2700 nM |  |  |  |  |  | 
CC(C)CCOc1ccc(C(=C(C#N)c2ccccc2)c2ccc(OCCC(C)C)cc2)cc1 | > 1000 nM | 86% | 37% | 78% |  | 9000 nM | 0% | 0% | 118% | > 1000 nM | 3% | > 10000 nM |  |  |  |  |  | 
CCN(CC)CCOc1ccc(C(C#N)=C(c2ccc(O)cc2)c2ccc(O)cc2)cc1 | 0.8 nM | 0% | 50% | 105% |  | 3000 nM | 45% | 50% | 7% | 200 nM | 68% | 6000 nM |  |  |  |  |  | 
CC/C(=C(/c1ccc(O)cc1)c1ccc(OCCN(C)C)cc1)c1ccccc1 |  | 14% |  | 100% |  |  | 61% |  | 32% |  |  |  | 74% |  |  |  |  | 
Cc1ccc(/C(=C(\C#N)c2ccc(O)cc2)c2ccc(O)cc2)cc1 |  |  |  |  |  |  | 73% |  |  |  | 54% |  |  | 68% | 88% | 68% |  | 
CN(C)c1ccc(C(=C(C#N)c2ccccc2)c2ccc(N(C)C)cc2)cc1 |  |  |  | 88% |  |  | 85% |  |  |  | 48% |  |  |  |  |  | 57% | 88%
